Screening results as filed in PubChem.
In the library only some 1.9% were active in any assay of this set; here they are far more common.
MIN6 prolif-1: inducers of MIN6 beta-cell proliferation, primary screen, ATP luminescence, uHTS | MIN6 cells proliferation, ATPlite luminescence, 48 h; cells starved in 0.2% serum; 100% = growth in 10% serum | proliferation, % at 10 µM | actives 0.29% (n = 330,000);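 active means compounds whose signal lies at least 3.5 SD above the mean of all wells on their plate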;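 further: 0% = DMSO-treated cells in low-serum medium and 100% = 10% serum control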
V-ATPase pH: regulators of yeast V-ATPase proton pumping, primary screen, pHLuorin cytosolic pH fluorescence; S. cerevisiae; response, % at 10 µM; actives 0.37% (n = 350,000); AID 504577, 2011; in the data active means response mostly above about 7.3%, no sharp cut-off; inactive means mostly below about 5.4%; further: actives read high
KLK7 zymogen act: proKLK7 zymogen activators, primary screen, biochemical, fluorescence intensity; purified proKLK7, EDANS-DABCYL substrate fluorescence; 100% is mature enzyme control, 0% vehicle; activation, % at 7 µM; actives 0.9% (n = 370,000);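 active means activation above the mean of all tested compounds plus 3 SD, computed per campaign excluding outliers beyond control limits, cut at about 13% in these data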
CR mimetic SO: reduction of superoxide in aged yeast, primary screen, HTS | S. cerevisiae aged cells, superoxide DHE fluorescence; stronger effect = lower value | superoxide response (% of plate mean), % at 10 µM | actives 0.18% (n = 330,000);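 active means superoxide response under a set limit, about three screen SD below normal, cut at about 65% in these data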;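 further: yeast aged for seven days with compound at 30 °C before DHE staining; 100% = average MFI of all compound-treated wells on the plate with controls excluded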
T cell HTS: modulators of CD8 T cell-vesicle binding, primary screen, mouse 2C CD8+ T cells, flow cytometry | 2C CD8+ T cell-vesicle binding; stronger effect = lower value | actives 0.068% (n = 330,000) | response (vesicle binding), % at 7 µM | AID 2052, 2009;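 active means response, share of CD8 T cells binding vesicles, and their 90th percentile fluorescence all below set limits, cut at about 80% in these data, passing the limit was not always enough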;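 further: values below 100% mean blocked vesicle binding to the CD8+ T cells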
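Read-out – percent CD8+ FL2 mean versus row control · System – murine 2C transgenic CD8+ T lymphocytes · Times – 1.5 h cell–vesicle binding at 37 °C, then 20 min icy labelling · Control set – naked vesicles low, QL9 vesicles with vehicle high · Detection – cytometric PE anti-B7-1 and Alexa647 anti-CD8 signals after 1% paraformaldehyde fixation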
Rce1 inhib: yeast Rce1p protease inhibitors, primary screen, biochemical, fluorescence, cell-free homogeneous | CAAX prenyl protease 2 (Saccharomyces cerevisiae (strain ATCC 204508 / S288c)), Q03530 | yeast membranes, quenched prenylated peptide cleavage fluorescence | calls only | actives 0.27% (n = 290,000);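 active means fall in fluorescence gain of 50% or more versus controls, with final raw signal at or below 3038400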;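 further: plate controls were neutral control wells for no effect and wells lacking membranes for full effect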
Target sequence (Q03530 whole entry, looked up): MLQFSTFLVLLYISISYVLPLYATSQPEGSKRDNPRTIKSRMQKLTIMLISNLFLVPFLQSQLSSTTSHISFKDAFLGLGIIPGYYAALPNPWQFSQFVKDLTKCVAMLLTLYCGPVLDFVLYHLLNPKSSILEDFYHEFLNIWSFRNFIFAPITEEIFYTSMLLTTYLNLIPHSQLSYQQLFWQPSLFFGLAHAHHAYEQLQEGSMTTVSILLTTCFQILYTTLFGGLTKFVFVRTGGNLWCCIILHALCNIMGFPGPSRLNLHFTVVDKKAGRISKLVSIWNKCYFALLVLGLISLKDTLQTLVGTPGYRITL
MIN6 prolif-2: inducers of beta-cell proliferation in MIN6, confirmation, MIN6 cells, mouse; shares compounds with MIN6 prolif-1; ATPlite luminescence, 48 h; cells kept in 0.2% serum; scaled between 0.2% and 10% serum; proliferation increase, % at 50 µM; 920 tested, under 10 active; AID 463095, 2010;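 active means proliferation increase above 40% at any of the four tested concentrations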
* marks the source's active call; other numbers are inactive results; i = inactive; . = not tested or not shown.

SMILES	MIN6 prolif-1	V-ATPase pH	KLK7 zymogen act	CR mimetic SO	T cell HTS	Rce1 inhib	MIN6 prolif-2
N#CC(c1ccccn1)c1ncc(C(F)(F)F)cc1Cl (configuration not stated)	8.3*	-2	0	101	174	i	6
O=C1NC(c2ccc(Br)cc2)Oc2ccccc21 (configuration not stated)	6.4*	0	-1	94	260	i	-2
CCOC(=O)c1cc2c(=O)n3ccccc3nc2n(Cc2ccc(Cl)cc2)c1=N	.	5	0	.	.	.	.
CN1CCN(CC(O)COC(c2ccccc2)c2ccccc2)CC1 (configuration not stated)	8.2*	-6	-1	97	194	i	-2
CCC1(CC)NC(=O)N(CC(=O)Nc2ccc(OCc3ccccc3)cc2)C1=O	-3	0	0	105	351	.	.
COc1ccccc1N(C(=O)c1snc(C(N)=O)c1N)C(C(=O)NC1CCCCC1)c1cccc(OC)c1OC (configuration not stated)	25*	-2	2	134	350	i	-6
COc1ccc([N+](=O)[O-])cc1NCc1cccnc1	11*	-3	0	102	113	i	2
CCOC(=O)c1cccc(NC(=O)CN(c2ccc(OC)cc2)S(=O)(=O)c2c(C)noc2C)c1	-4	4	0	109	861	i	.
Cn1c(O)c(N=NC(=O)CNC(=O)c2ccccc2)c2ccccc21	0.0*	-1	0	110	175	i	0
COC(=O)C1(C)CCc2cc(OC)ccc2C1=O (configuration not stated)	0	5	0	87	105	i	.
CCOc1ccc(CCNC(=O)COC(=O)Cn2nc(C)c([N+](=O)[O-])c2C)cc1OCC	-1	-2	-1	100	256	i	.
O=C(Cn1ccnc1[N+](=O)[O-])N(CCO)CCO	.	-2	1	.	.	.	.
Cc1ccc2nc(-c3ccc(SCC(=O)N4CCc5ccccc54)nc3)[nH]c2c1	-3	-2	-6	88	244	i	.
COc1cc2c(cc1OC)C(Nn1cnnc1)=NC1(CCCC1)C2	5.2*	2	0	109	572	i	1
COc1ccc(-c2cnnn2-c2ccc(N)cc2)cc1OC	7.6*	-3	0	114	342	i	5
CC(C)(Oc1ccc(Cl)cc1)C(=O)Nc1c2c(nn1C(C)(C)C)CS(=O)(=O)C2	15*	2	0	88	235	i	3
COc1ccc(OC)c(C(=O)CSc2nccc(-c3ccc(Br)cc3)n2)c1	5.6*	-1	0	108	311	i	-3
CCOC(=O)[C@@]12CCC3=C1N(CCC3)C(=O)[C@H](CC(=O)N1CCC(c3ccccc3)CC1)C2	.	.	0	.	.	.	.
COC(=O)c1ccc(S(=O)(=O)NCc2cccc(OC)c2)n1C	5.5*	-1	0	100	347	.	0
CCN1C(=O)/C(=C/c2ccc(C)o2)N(C)C1=S	0.0*	1	0	97	146	i	-1
COC(=O)COc1ccc2c(=O)c(-c3ccccc3)coc2c1	-3	1	0	93	412	i	.
COc1ccccc1N1CCN(C(=O)CN(C)S(=O)(=O)c2ccc3c(c2)c(=O)n(C)c(=O)n3C)CC1	6.9*	0	0	99	253	i	-1
CC1CCCCC1NC(=O)CN1C(=O)NC(C)(c2cc(F)ccc2F)C1=O (configuration not stated)	5	-3	0	102	287	.	.
COc1ccccc1-c1ccc(OCCCN2CCC(C(O)(c3ccccc3)c3ccccc3)CC2)cc1	.	.	-1	.	.	.	.
Cc1ccc(S(=O)(=O)N2CCCCC2CCNC(=O)C(=O)NC2CCCC2)cc1 (configuration not stated)	-4	4	0	86	488	i	.
